Entries after “also recorded” stand apart in the source; their conditions may differ.
Experiments:
[1] = Plasma PK, multiple ascending dose; assay type: in vivo, human; conditions: for Cmax / AUCτ / Cmax (dn) / AUCτ (dn): geometric mean (CV %); for Tmax: median (range); for Cmax (dn) / AUCτ (dn): dose normalized; for t1/2: arithmetic mean (SD)
[2] = Urinary PK, MAD period day 10; assay type: in vivo, human; conditions: day 10, across all doses
How it was run: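 During the MAD period, urine was collected on day −1 (0–24 h) and day 10 (0–12 h and 12–24 h), with LLOQ 1 ng/mL. Renal clearance and unchanged drug recovered in urine were summarized descriptively as geometric mean (CV), by dose group and for the Japanese 400 mg q.d. cohort.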

[3] = rats, preclinical studies; cited from earlier work
[4] = background statement, no reference given; cited from earlier work
[5] = system: OCT2; conditions: cited from earlier work
[6] = system: MRP1; conditions: cited from earlier work
[7] = system: MATE1; conditions: cited from earlier work
[8] = pH 6.5; background statement, no reference given; cited from earlier work
[9] = background statement, no reference given; cited from earlier work; remark: listed apart in the source
[10] = system: MATE2; conditions: cited from earlier work
[11] = MAD day 1 fed Japanese cohort 400 mg q.d.
[12] = MAD day 10 fed Japanese cohort 400 mg q.d.

Question: Which Cmax ([1]; MAD day 1 fed 100 mg q.d.) does the source give for `Cn1cc(-c2cn3nccc3c(-c3cnn([C@]4(CC#N)C[C@@H](C#N)C4)c3)n2)cn1` [PF‐06826647] here?
Answer: 267.2 (20) ng/mL

Question: What about the Tmax ([1]; MAD day 1 fed 100 mg q.d.) of the same molecule?
Answer: 4.0 (1.0–4.0) hour

Question: And the AUCτ ([1]; MAD day 1 fed 200 mg b.i.d., tau = 12 hours)?
Answer: 1,646.0 (70) ng.hour/mL

Question: What about the “Cmax (dn)” value ([1]; MAD day 1 fed 200 mg b.i.d.) of the same molecule?
Answer: 1.5 (67) ng/mL/mg

Question: What about the Cmax ([1]; MAD day 1 fed 200 mg b.i.d.) of the same molecule?
Answer: 289.8 (67) ng/mL

Question: What about the Tmax ([1]; MAD day 1 fed 200 mg b.i.d.) of the same molecule?
Answer: 4.0 (2.0–6.0) hour

Question: And the “AUCτ (dn)” value ([1]; MAD day 1 fed 400 mg q.d.)?
Answer: 11.1 (67) ng.hour/mL/mg

Question: What about the “Cmax (dn)” value ([1]; MAD day 1 fed 400 mg q.d.) of the same molecule?
Answer: 1.5 (33) ng/mL/mg

Question: What about the AUCτ ([1]; MAD day 1 fed 400 mg q.d.) of the same molecule?
Answer: 4,424.0 (67) ng.hour/mL

Question: What about the Cmax ([1]; MAD day 1 fed 400 mg q.d.) of the same molecule?
Answer: 585.9 (33) ng/mL

Question: And the Tmax ([1]; MAD day 1 fed 400 mg q.d.)?
Answer: 3.0 (2.0–6.0) hour

Question: And the “AUCτ (dn)” value ([1]; MAD day 1 fed 1,200 mg q.d.)?
Answer: 14.2 (20) ng.hour/mL/mg

Question: And the “Cmax (dn)” value ([1]; MAD day 1 fed 1,200 mg q.d.)?
Answer: 1.7 (10) ng/mL/mg

Question: What about the AUCτ ([1]; MAD day 1 fed 1,200 mg q.d.) of the same molecule?
Answer: 17,090.0 (20) ng.hour/mL

Question: What about the Cmax ([1]; MAD day 1 fed 1,200 mg q.d.) of the same molecule?
Answer: 2,023.0 (10) ng/mL

Question: And the Tmax ([1]; MAD day 1 fed 1,200 mg q.d.)?
Answer: 2.0 (2.0–4.0) hour

Question: What about the AUCτ [1, 11] of the same molecule?
Answer: 6,038.0 (29) ng.hour/mL

Question: And the Cmax [1, 11]?
Answer: 695.5 (19) ng/mL

Question: And the Tmax [1, 11]?
Answer: 4.0 (2.0–4.0) hour

Question: What about the “median Tmax” value ([1]; MAD day 10, standard meal, all doses (30–1,200 mg)) of the same molecule?
Answer: 4 h

Question: What about the t1/2 ([1]; MAD day 10 fed 30 mg q.d.) of the same molecule?
Answer: 8.8 (5.8) hour

Question: And the “AUCτ (dn)” value ([1]; MAD day 10 fed 30 mg q.d.)?
Answer: 25.1 (32) ng.hour/mL/mg

Question: What about the “Cmax (dn)” value ([1]; MAD day 10 fed 30 mg q.d.) of the same molecule?
Answer: 2.8 (27) ng/mL/mg

Question: What about the AUCτ ([1]; MAD day 10 fed 30 mg q.d.) of the same molecule?
Answer: 752.9 (32) ng.hour/mL

Question: And the Cmax ([1]; MAD day 10 fed 30 mg q.d.)?
Answer: 85.3 (27) ng/mL

Question: What about the Tmax ([1]; MAD day 10 fed 30 mg q.d.) of the same molecule?
Answer: 4.0 (4.0–6.0) hour

Question: What about the t1/2 ([1]; MAD day 10 fed 100 mg q.d.) of the same molecule?
Answer: 12.7 (12.7) hour

Question: And the “AUCτ (dn)” value ([1]; MAD day 10 fed 100 mg q.d.)?
Answer: 19.5 (33) ng.hour/mL/mg

Question: And the “Cmax (dn)” value ([1]; MAD day 10 fed 100 mg q.d.)?
Answer: 2.6 (30) ng/mL/mg

Question: What about the AUCτ ([1]; MAD day 10 fed 100 mg q.d.) of the same molecule?
Answer: 1,952.0 (33) ng.hour/mL

Question: And the Cmax ([1]; MAD day 10 fed 100 mg q.d.)?
Answer: 263.2 (30) ng/mL

Question: What about the Tmax ([1]; MAD day 10 fed 100 mg q.d.) of the same molecule?
Answer: 4.0 (2.0–4.0) hour

Question: What about the AUCτ ([1]; MAD day 10 fed 200 mg b.i.d., tau = 12 hours) of the same molecule?
Answer: 2,010.0 (49) ng.hour/mL

Question: What about the t1/2 ([1]; MAD day 10 fed 200 mg b.i.d.) of the same molecule?
Answer: 26.9 (8.1) hour

Question: What about the “Cmax (dn)” value ([1]; MAD day 10 fed 200 mg b.i.d.) of the same molecule?
Answer: 1.7 (46) ng/mL/mg

Question: And the Cmax ([1]; MAD day 10 fed 200 mg b.i.d.)?
Answer: 339.5 (46) ng/mL

Question: What about the Tmax ([1]; MAD day 10 fed 200 mg b.i.d.) of the same molecule?
Answer: 4.0 (2.0–4.0) hour

Question: And the t1/2 ([1]; MAD day 10 fed 400 mg q.d.)?
Answer: 7.5 (2.6) hour

Question: What about the “AUCτ (dn)” value ([1]; MAD day 10 fed 400 mg q.d.) of the same molecule?
Answer: 13.6 (57) ng.hour/mL/mg

Question: What about the “Cmax (dn)” value ([1]; MAD day 10 fed 400 mg q.d.) of the same molecule?
Answer: 1.7 (37) ng/mL/mg

Question: What about the AUCτ ([1]; MAD day 10 fed 400 mg q.d.) of the same molecule?
Answer: 5,420.0 (57) ng.hour/mL

Question: What about the Cmax ([1]; MAD day 10 fed 400 mg q.d.) of the same molecule?
Answer: 667.3 (37) ng/mL

Question: What about the Tmax ([1]; MAD day 10 fed 400 mg q.d.) of the same molecule?
Answer: 4.0 (2.0–6.0) hour

Question: What about the t1/2 ([1]; MAD day 10 fed 1,200 mg q.d.) of the same molecule?
Answer: 34.3 (21.9) hour

Question: What about the “AUCτ (dn)” value ([1]; MAD day 10 fed 1,200 mg q.d.) of the same molecule?
Answer: 12.4 (31) ng.hour/mL/mg

Question: And the “Cmax (dn)” value ([1]; MAD day 10 fed 1,200 mg q.d.)?
Answer: 1.5 (21) ng/mL/mg

Question: What about the AUCτ ([1]; MAD day 10 fed 1,200 mg q.d.) of the same molecule?
Answer: 14,890.0 (31) ng.hour/mL

Question: And the Cmax ([1]; MAD day 10 fed 1,200 mg q.d.)?
Answer: 1,855.0 (21) ng/mL

Question: What about the Tmax ([1]; MAD day 10 fed 1,200 mg q.d.) of the same molecule?
Answer: 4.0 (2.0–4.0) hour

Question: And the t1/2 [1, 12]?
Answer: 7.4 (4.8) hour

Question: And the AUCτ [1, 12]?
Answer: 7,194.0 (20) ng.hour/mL

Question: What about the Cmax [1, 12] of the same molecule?
Answer: 887.0 (11) ng/mL

Question: And the Tmax [1, 12]?
Answer: 4.0 (2.0–6.0) hour

Question: What about the plasma accumulation ([1]; after multiple dosing, q.d. and b.i.d.) of the same molecule?
Answer: < 1.5 fold

Question: What about the “steady‐state reached by” value ([1]; both q.d. and b.i.d. dosing) of the same molecule?
Answer: ≤ 2 days

Question: What about the “dose recovered unchanged in urine” value [2] of the same molecule?
Answer: < 1.5%

Question: What about the “drug clearance via renal and biliary excretion” value [3] of the same molecule?
Answer: limited drug clearance via renal and biliary excretion

Question: And the pKa [4]?
Answer: < 1.7

Question: And the “inhibition of transporter protein OCT2” value [5]?
Answer: minimal inhibition

Question: What about the “inhibition of transporter protein MRP1” value [6] of the same molecule?
Answer: minimal inhibition

Question: What about the “inhibition of transporter protein MATE1” value [7] of the same molecule?
Answer: minimal inhibition

Question: What about the solubility [8] of the same molecule?
Answer: ~ 0.3 μg/mL

Question: What about the cellular permeability [9] of the same molecule?
Answer: ~ 17 × 10^‐6 cm/s

Question: And the “inhibition of transporter protein MATE2” value [10]?
Answer: MATE2 inhibition; also recorded: inhibitor of the MATE2 renal transporter
